Measurements published in ChEMBL document CHEMBL3600342, “Fragment-Based Drug Discovery Targeting Inhibitor of Apoptosis Proteins: Discovery of a Non-Alanine Lead Series with Dual Activity Against cIAP1 and XIAP” (J Med Chem, 2015).
pEC50: −log10 of the molar value. Calls of active or inactive are those of the source. The rule behind the calls is not given here.

Columns and labels:
[1] = molecular target: T1, E3 ubiquitin-protein ligase XIAP (Homo sapiens, UniProt P98170); experiment: Antagonist activity at XIAP-BIR3 domain (unknown origin) assessed as inhibition of interaction with SMAC at 5 mM by fluorescence polarization assay relative to control
Outline: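 Competitive FP binding of a SMAC-derived fluorescent tracer, AbuRPFK(5&6FAM)-amide (5 nM), to XIAP-BIR3 (20 nM). Compound was tested at 5 mM and equilibrated at room temperature. Polarization was read at ex 485/em 538 nm and reported as percent inhibition, mean of at least two runs.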

[2] = molecular target: Baculoviral IAP repeat-containing protein 2 (Homo sapiens) (UniProt Q13490); experiment: Antagonist activity at cIAP1-BIR3 domain (unknown origin) assessed as inhibition of interaction with SMAC at 5 mM by fluorescence polarization assay relative to control
Outline: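 Competitive FP assay: cIAP1-BIR3 (4 nM) with a 2 nM SMAC-derived FAM peptide tracer, AbuRPFK(5&6FAM)-amide. Compound was tested at 5 mM. Polarization was read at ex 485/em 538 nm and expressed as percent inhibition, mean of at least two runs.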

[3] = tested on: EVSA-T; experiment: cells; details: Homo sapiens, 72 h
[4] = molecular target: T1, E3 ubiquitin-protein ligase XIAP; experiment: Antagonist activity at full-length FLAG-tagged XIAP (unknown origin) transfected in HEK293 cells assessed as inhibition of interaction with caspase 9 after 2 hrs by immunoprecipitation assay; assay type: cell-based
[5] = tested on: MDA-MB-231; experiment: Antitumor activity against human MDA-MB-231 cells xenografted in Balb/c SCID mouse assessed as tumor growth inhibition at 100 mg/kg, po qd measured every 3 days; assay type: functional, organism-based
Outline: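 Balb/c scid mice were inoculated s.c. with 5 x 10^6 MDA-MB-231 cells and dosing began when group (n=8) mean tumor volume reached 100 mm³. Arms: 100 mg/kg i.p. b.i.d., 100 mg/kg p.o. q.d., or vehicle. Tumor volume (length x width x width x 0.5) measured every 3 days; body weight recorded daily.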

[6] = molecular target: T1, E3 ubiquitin-protein ligase XIAP; details: 0.05 uM
[7] = tested on: MDA-MB-231; experiment: cells; details: Homo sapiens, MDA-MB-231, 72 h
[8] = molecular target: Baculoviral IAP repeat-containing protein 2 (Homo sapiens) (UniProt Q13490); experiment: Antagonist activity at cIAP1-BIR3 domain (unknown origin) assessed as inhibition of interaction with SMAC at 0.01 uM by fluorescence polarization assay relative to control
[9] = tested on: HCT-116; experiment: cells; details: Homo sapiens, HCT-116, 72 h
[10] = molecular target: T1, E3 ubiquitin-protein ligase XIAP; experiment: Antagonist activity at XIAP-BIR3 domain (unknown origin) assessed as inhibition of interaction with SMAC at 155 uM by fluorescence polarization assay relative to control
[11] = tested on: Mus musculus; experiment: Reduction of XIAP level in human MDA-MB-231 cells xenografted in Balb/c SCID mouse at 100 mg/kg, ip measured after 1 to 24 hrs by Western blot analysis; assay type: functional, organism-based
Outline: (§1)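 Male Balb/c scid mice bearing MDA-MB-231 tumors received a single 100 mg/kg i.p. dose in 10% DMSO/90% saline (freebase equivalent). Tumors were harvested at 1, 6 and 24 h and snap frozen. Lysates were ground under liquid nitrogen in Triton lysis buffer with NaF/Na3VO4, and equal protein was run on SDS-PAGE. Blots were probed for cIAP1, XIAP, cleaved PARP and cleaved caspase-3, with infrared detection; comparison against vehicle-dosed tumors.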

[12] = tested on: Mus musculus; experiment: Toxicity in Balb/c SCID mouse xenografted with human MDA-MB-231 cells assessed as effect on body weight at 100 mg/kg, ip bid measured everyday during compound dosing; details: in vivo
[13] = tested on: Mus musculus; experiment: Reduction of cIAP1 level in human MDA-MB-231 cells xenografted in Balb/c SCID mouse at 100 mg/kg, ip measured after 1 to 6 hrs by Western blot analysis relative to vehicle-treated control; assay type: functional, organism-based; outline: as §1
[14] = tested on: Mus musculus; experiment: Reduction of cIAP1 level in human MDA-MB-231 cells xenografted in Balb/c SCID mouse at 100 mg/kg, ip measured after 24 hrs by Western blot analysis; assay type: functional, organism-based; outline: as §1
[15] = tested on: Mus musculus; experiment: Increase in cleaved caspase-3 level in human MDA-MB-231 cells xenografted in Balb/c SCID mouse at 100 mg/kg, ip measured after 1 to 24 hrs by Western blot analysis; assay type: functional, organism-based; outline: as §1
[16] = tested on: Mus musculus; experiment: Increase in cleaved PARP level in human MDA-MB-231 cells xenografted in Balb/c SCID mouse at 100 mg/kg, ip measured after 1 to 24 hrs by Western blot analysis; assay type: functional, organism-based; outline: as §1
[17] = tested on: MDA-MB-231; experiment: Antitumor activity against human MDA-MB-231 cells xenografted in Balb/c SCID mouse assessed as tumor growth inhibition at 100 mg/kg, ip bid measured every 3 days
[18] = tested on: Mus musculus; experiment: Reduction of cIAP1 level in human MDA-MB-231 cells xenografted in Balb/c SCID mouse at 100 mg/kg, ip measured after 1 hr by MSD plate-based method relative to vehicle-treated control; assay type: functional, organism-based
[19] = molecular target: T1, E3 ubiquitin-protein ligase XIAP; experiment: Antagonist activity at XIAP-BIR3 domain (unknown origin) assessed as inhibition of interaction with SMAC at 1 mM by fluorescence polarization assay relative to control
[20] = molecular target: T1, E3 ubiquitin-protein ligase XIAP; experiment: Antagonist activity at XIAP-BIR3 domain (unknown origin) assessed as inhibition of interaction with SMAC at 1000 uM by fluorescence polarization assay relative to control
[21] = molecular target: T1, E3 ubiquitin-protein ligase XIAP; experiment: Antagonist activity at XIAP-BIR3 domain (unknown origin) assessed as inhibition of interaction with SMAC at 495 uM by fluorescence polarization assay relative to control

T1 sequence (P98170 whole entry, the tested form may be a part): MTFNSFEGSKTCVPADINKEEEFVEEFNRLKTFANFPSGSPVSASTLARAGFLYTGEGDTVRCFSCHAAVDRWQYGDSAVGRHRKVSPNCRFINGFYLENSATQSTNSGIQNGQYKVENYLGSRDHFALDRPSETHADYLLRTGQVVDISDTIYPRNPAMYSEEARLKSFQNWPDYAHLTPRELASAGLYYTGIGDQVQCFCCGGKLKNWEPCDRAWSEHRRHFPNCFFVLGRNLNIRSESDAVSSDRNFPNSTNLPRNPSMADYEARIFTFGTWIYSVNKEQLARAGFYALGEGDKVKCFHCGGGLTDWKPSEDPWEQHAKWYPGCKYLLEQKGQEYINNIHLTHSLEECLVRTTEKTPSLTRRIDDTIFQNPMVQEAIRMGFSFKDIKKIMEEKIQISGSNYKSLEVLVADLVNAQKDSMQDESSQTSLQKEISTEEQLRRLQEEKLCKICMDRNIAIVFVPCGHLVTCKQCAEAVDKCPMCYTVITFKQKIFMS
Baculoviral IAP repeat-containing protein 2 (Homo sapiens), sequence (Q13490 whole entry, the tested form may be a part): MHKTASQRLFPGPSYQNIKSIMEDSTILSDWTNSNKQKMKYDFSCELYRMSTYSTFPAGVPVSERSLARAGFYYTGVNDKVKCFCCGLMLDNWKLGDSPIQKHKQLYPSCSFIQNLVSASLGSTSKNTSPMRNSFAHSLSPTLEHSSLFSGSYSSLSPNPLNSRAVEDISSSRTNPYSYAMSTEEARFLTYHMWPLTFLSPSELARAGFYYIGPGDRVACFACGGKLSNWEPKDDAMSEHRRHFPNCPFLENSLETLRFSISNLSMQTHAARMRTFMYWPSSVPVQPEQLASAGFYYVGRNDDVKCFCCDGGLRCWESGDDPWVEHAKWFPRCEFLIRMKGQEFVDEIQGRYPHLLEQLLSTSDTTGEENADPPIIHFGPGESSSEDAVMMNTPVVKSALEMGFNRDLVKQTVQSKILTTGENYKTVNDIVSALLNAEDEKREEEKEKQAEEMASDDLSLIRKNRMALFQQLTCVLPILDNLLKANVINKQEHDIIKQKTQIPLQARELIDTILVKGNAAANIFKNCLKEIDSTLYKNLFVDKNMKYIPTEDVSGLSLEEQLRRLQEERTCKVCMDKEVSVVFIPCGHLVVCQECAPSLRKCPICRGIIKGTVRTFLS

## Brc1cnn(C2CCNCC2)c1
[1]
  inhibition: 33%
[2]
  inhibition: 55%

## CN[C@@H](C)C(=O)N[C@H]1CN(C(=O)CC(C)C)CC[C@H]2CC[C@@H](C(=O)NC(c3ccccc3)c3ccccc3)N2C1=O [XEVINAPANT]
[3]
  pEC50: 8.68
[4]
  pEC50: 7.47
[5]
  TGI: Active
[6]
  inhibition: 70%
[7]
  pEC50: 7.72
[8]
  inhibition: 98%
[9]
  pEC50: < 5.00

## COc1ccc2c(c1)N(C(=O)CN1CCN[C@H](C)C1)CC2
[10]
  inhibition: 49%

## COC[C@H]1CN[C@H](C)CN1CC(=O)N1CC(C)(C)c2cnc(Cc3ccccc3)cc21
[11]
  Activity: inactive
[12]
  Activity: Non-toxic
[3]
  pEC50: 7.00
[13]
  Activity: Active
[14]
  Activity: inactive
[7]
  pEC50: 6.23
[15]
  Activity: Active
[16]
  Activity: Active
[9]
  pEC50: < 5.00
[17]
  TGI: Active
[18]
  Activity: Active

## C[C@@H]1CN(CC(=O)N2CCc3ccc(N)cc32)CCN1
[19]
  inhibition: 56%
[20]
  inhibition: 56%

## C[C@@H]1CN(CC(=O)N2CCc3ccccc32)CCN1
[21]
  inhibition: 52%

## O=C(CN1CCNCC1)N1CCCCC1
[1]
  inhibition: 38%
[2]
  inhibition: 16%
